High-throughput results from PubChem BioAssay.
GPR7 antag: human neuropeptides B/W receptor 1 antagonism. P48145. GPR7-expressing cells, fluorescence antagonist assay. inhibition, % at 4.4 µM. actives 1.1% (n = 290,000); in the data active = inhibition above about 16%, passing the limit was not always enough;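 also: cells stimulated with the agonist NPW; 0% = agonist with vehicle and 100% = vehicle without agonist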
Target sequence (P48145 whole entry, looked up): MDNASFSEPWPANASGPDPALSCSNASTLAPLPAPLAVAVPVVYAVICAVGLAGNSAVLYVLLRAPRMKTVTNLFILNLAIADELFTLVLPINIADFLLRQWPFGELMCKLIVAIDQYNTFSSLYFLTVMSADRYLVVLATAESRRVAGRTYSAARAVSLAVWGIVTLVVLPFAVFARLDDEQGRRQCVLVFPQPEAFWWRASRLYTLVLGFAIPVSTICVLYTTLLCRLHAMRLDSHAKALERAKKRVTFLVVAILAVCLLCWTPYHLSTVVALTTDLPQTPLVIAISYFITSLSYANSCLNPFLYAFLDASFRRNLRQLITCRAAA
NS3 helicase inh: HCV NS3 helicase inhibition; NS3 helicase DNA unwinding, Cy5 molecular beacon fluorescence; inhibition, % at 10.9 µM; actives 0.56% (n = 290,000);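 active = inhibition above the mean of all tested compounds plus 3 SD, set per campaign, cut at about 35% in these data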;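 also: 0% = DMSO wells and 100% = thioflavine S control wells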
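Assay system: hepatitis C virus NS3 helicase domain fragment enzyme. Also added: annealed dual-labelled DNA beacon duplex, ATP-started. Timing: 1 h reaction at 25 °C, ATP-initiated. Technique: Cy5 fluorescence at 0 and 60 min, beacon hairpin quenching. Evaluation: % inhibition of unwinding. Replication: one well per compound.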
FID counter: fluorescent intercalator displacement, NS3 helicase counter-screen. inhibition, % at 7.9 µM. actives 0.17% (n = 290,000). AID 1845. DNA fluorescent intercalator displacement, fluorescence; in the data active = inhibition above about 37%;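 also: 0% = vehicle and 100% = reference compound; higher means more ethidium bromide displaced from hairpin DNA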
EBNA-1 inhibitor: blocks EBNA-1 binding to DNA. EBNA-1 DNA binding, fluorescence polarization. inhibition, % at 14.8 µM. actives 0.34% (n = 300,000). AID 1950; in the data active = inhibition above about 28%
ZTA DNA inh: blocks Epstein-Barr virus ZTA, an EBNA-1 counter-screen; actives 0.15% (n = 320,000); inhibition, % at 11 µM; ZTA-DNA binding, fluorescence polarization; P03206; in the data active = inhibition above about 33%
Target sequence (P03206 whole entry, looked up): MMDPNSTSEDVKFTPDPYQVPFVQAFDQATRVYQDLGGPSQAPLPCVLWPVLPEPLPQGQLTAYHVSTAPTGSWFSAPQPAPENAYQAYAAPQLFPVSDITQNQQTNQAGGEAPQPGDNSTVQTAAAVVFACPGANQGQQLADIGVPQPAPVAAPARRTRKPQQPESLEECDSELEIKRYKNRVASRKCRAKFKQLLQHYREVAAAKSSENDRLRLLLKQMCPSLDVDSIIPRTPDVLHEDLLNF
GPR7 antag cf: human GPR7 antagonism, confirmation assay | shares compounds with GPR7 antag | GPR7-expressing cells, calcium fluorescence antagonist mode | inhibition, % at 4.4 µM | actives 52% (n = 2,400) | AID 1952; in the data active = inhibition above about 24%;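 also: stimulated with the GPR7 agonist NPW; 0% = agonist plus vehicle and 100% = vehicle alone without agonist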
MCHR1 antag: counter-screen for GPR7 antagonists: antagonists of human MCHR1. shares compounds with GPR7 antag. actives 62% (n = 2,400). inhibition, % at 4.4 µM. MCHR1-expressing cells, fluorescence antagonist assay; in the data active = inhibition above about 22%;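 also: 0% = vehicle with agonist and 100% = vehicle without agonist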
* hit, by the source's call; x = no result shown. Sampled rows, rich in hits. Any-hit rate of the full collection: about 2%.

SMILES	GPR7 antag	NS3 helicase inh	FID counter	EBNA-1 inhibitor	ZTA DNA inh	GPR7 antag cf	MCHR1 antag
Nc1nonc1C(=O)NCCNCc1c(OCc2ccccc2F)ccc2ccccc12	28.0*	-37.2	11.4	-9.4	-18.2	47.3*	68.7*
CCCC(c1nnnn1Cc1ccco1)N1CCN(c2cc(Cl)ccc2C)CC1 (stereo unspecified)	26.5*	-8.0	-23.1	-1.3	-0.6	34.7*	50.2*
N=c1c2c(-c3ccccc3)c(-c3ccccc3)n(Cc3ccco3)c2ncn1Cc1ccccc1	23.9*	-42.0	10.3	-0.1	4.8	57.6*	92.4*
COc1ccccc1NS(=O)(=O)c1cccc(C(=O)N2CC(C)OC(C)C2)c1 (stereo unspecified)	x	x	x	5.3	7.0	x	x
CS/C(=C\[N+](=O)[O-])Nc1ccc(F)cc1	23.4*	20.5	-8.9	-8.1	-2.2	-11.8	4.5
COc1ccccc1CCC(=O)OCC(=O)c1c(N)n(CC(C)C)c(=O)n(C)c1=O	x	x	x	4.8	-3.0	x	x
CCN(CC)CCNC(=O)CCc1c(C)nc2c(c(C)nn2-c2ccc(C)cc2)c1C	x	-46.9	28.0	x	x	x	17.9
COc1ccc(C2Nc3ccccc3C(=O)N2Cc2ccco2)cc1COc1ccccc1F (stereo unspecified)	26.0*	3.8	-23.8	3.3	-4.5	25.3*	36.1*
N#CC(C#N)=C1C=C2C=C(N3CCCCC3)CCC2CC1 (stereo unspecified)	74.3*	-3.6	-4.7	-4.2	1.1	93.0*	109.2*
CCN(CC(=O)Nc1c(F)cccc1F)C(=O)c1ccc(Cl)c(S(=O)(=O)N2CCCCC2)c1	35.1*	0.5	-36.8	-13.9	-2.9	13.4	49.5*
COc1cc(C)ccc1Oc1ncnc(N)c1[N+](=O)[O-]	51.0*	3.6	-6.4	5.7	-6.6	-5.7	-6.1
CC(=O)c1cccc(NC(=S)NC(=O)Cc2ccc(Cl)cc2)c1	36.0*	0.4	-15.6	7.8	1.9	54.6*	35.5*
Cc1ccc(C(OCC(O)CNCc2ccc(F)cc2)c2ccccc2)cc1 (stereo unspecified)	40.6*	-50.8	27.1	-1.4	7.5	30.2*	65.0*
COc1ccc(OC)c(N(CC(=O)N2CCC(C)CC2)S(=O)(=O)c2ccccc2)c1	25.7*	-12.8	-30.1	1.1	16.4	21.4	18.1
CC1CCc2onc(C(=O)O)c2C1 (stereo unspecified)	24.1*	0.4	10.4	6.2	10.5	9.5	-4.1
COc1ccc(C(CNC(=O)c2ccc3c(c2)C(=O)N(CCC(C)C)C3=O)N2CCOCC2)cc1 (stereo unspecified)	29.0*	-19.7	-14.2	-5.5	-1.1	-2.0	12.2
COc1cccc(CNC(=O)C2=Cc3cccc(OC)c3OC2)c1	33.5*	-5.6	-18.2	4.1	1.1	3.6	20.9
COc1cccc(NC(=O)COC(=O)c2c3c(nc4ccccc24)CCC(C)C3)c1 (stereo unspecified)	39.4*	-22.2	-16.3	-2.5	9.1	26.5*	63.2*
O=C(CSc1nc(O)cc(=O)n1C1CCCC1)Nc1cccc(Cl)c1Cl	27.8*	3.1	-6.7	-0.8	-18.0	14.6	7.2
COc1cccc(NC(=O)COC(=O)c2ccccc2SCC(=O)N2CCCC2)c1	x	x	x	5.2	9.7	x	x
CN(C)S(=O)(=O)c1ccc(N2CCCC2)c(C(=O)NC(c2ccccc2)c2ccccc2)c1	24.6*	-4.8	-12.2	-5.4	-14.6	32.3*	21.6*
CCOC(=O)c1ccc(N/C=C\C(=O)c2cccc(OC)c2)cc1	-3.5	0.4	-6.4	-3.3	-0.8	x	x
N#Cc1nc(COc2ccc(F)cc2)oc1N1CCC(Cc2ccccc2)CC1	29.8*	-4.5	-12.7	6.5	-2.8	48.4*	46.9*
COc1ccc(C(=O)C2CCCN(C(=O)c3cccc(N4CCCC4=O)c3)C2)cc1OC (stereo unspecified)	-2.5	-9.3	-33.9	x	x	x	x
CCOC(=O)N(NC(=O)C(O)(c1ccccc1)c1ccccc1)c1ccccc1	30.7*	6.9	-2.0	-3.4	-1.9	19.2	27.6*
SMILES	GPR7 antag	NS3 helicase inh	FID counter	EBNA-1 inhibitor	ZTA DNA inh	GPR7 antag cf	MCHR1 antag
CCC1(C)N([O-])C(C)=C(c2ccccc2)[N+]1=O (stereo unspecified)	28.1*	1.9	-0.1	-2.1	-3.1	-7.4	12.3
O=C(O)c1cc([N+](=O)[O-])ccc1Nc1ccccc1	-6.6	14.0	-7.0	-4.0	11.1	x	x
CCOC(=O)N1CCN(S(=O)(=O)c2ccc(F)c(C(=O)Nc3cc(C)cc(C)c3)c2)CC1	-12.2	-2.9	-15.3	8.2	-2.0	x	x
CCOC(=O)/C(C(=O)Nc1ccccc1Cl)=C1/NC(C)(C)Cc2ccccc21	-5.5	-3.0	-2.0	5.4	-21.5	x	x
COC(=O)NNC(=O)c1ccc(Cl)cc1Cl	-8.4	-0.4	-1.1	-6.7	2.0	x	x
Cc1nc(NCc2ccccn2)c2c3c(sc2n1)CCCC3	31.8*	-7.3	-22.0	1.7	4.0	25.1*	21.5*
Cc1noc(C)c1S(=O)(=O)N1CCCC(C(=O)NCc2ccccc2Cl)C1 (stereo unspecified)	17.4	-8.8	-24.6	4.6	3.0	x	x
COc1ccc(CNC(=O)c2nnn(Cc3ccc(OC)cc3)c2N)cc1	-8.4	-4.0	-11.8	0.9	16.4	x	x
O=C(Cc1ccc(Cl)cc1)Nc1ccccc1N1CCN(C(=O)c2ccccc2)CC1	28.3*	-16.5	-44.3	-2.3	-8.5	36.2*	50.9*
COc1ccc(Cl)cc1NC(=O)Nc1ccccc1C(N)=O	30.2*	9.6	9.1	4.7	4.7	9.6	20.8
O=C(Cn1ncn2c(cc3ccccc32)c1=O)NCCc1cccs1	-16.3	4.9	-1.4	14.0	0.3	x	x
COCCOC(=O)c1c(NC(=O)CNCc2ccco2)sc(C(N)=O)c1C	-11.1	2.9	-13.3	-2.6	0.9	x	x
COc1ccc(Cc2nc3ccc(C(=O)NCCc4ccncc4)cc3o2)cc1OC	-3.9	0.0	-26.3	-3.3	-9.7	x	x
O=C(CSc1ccc2c(c1)OCCO2)NCC1CCCO1 (stereo unspecified)	27.0*	0.1	-7.9	-0.2	11.2	-1.0	-1.3
CCCCNC(=O)CSc1nnc(-c2cccc(S(=O)(=O)N3CCOCC3)c2)o1	x	x	x	x	-0.3	x	x
O=C(CN1C(=O)C(=O)N(C2CCCC2)C1=O)Nc1ccc(Cl)cc1C(F)(F)F	x	x	x	x	10.6	x	x
COCC(=O)N1CCC(Oc2ccc(C(=O)N3C[C@@H]4CCC[C@H]3C4)cc2)CC1	-7.3	-7.0	-18.1	x	x	x	x
